An excerpt weighted towards active compounds, which were near 5.9% of everything screened.
KDM4C inh: inhibitors of human demethylase GASC-1 KDM4C; Q9H3R0; GST-KDM4C 2-372, H3K9me3 peptide, LANCE TR-FRET; inhibition, % at 12.5 µM; 96,000 tested, 0.15% active; AID 720574;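 active means mean replicate inhibition above about 25%, with at least 55% of replicates also reaching it, limit read from the data, passing the limit was not always enough; inconclusive means only one of those two conditions met; inactive means neither condition met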
Target sequence (Q9H3R0 2-372 limits assumed): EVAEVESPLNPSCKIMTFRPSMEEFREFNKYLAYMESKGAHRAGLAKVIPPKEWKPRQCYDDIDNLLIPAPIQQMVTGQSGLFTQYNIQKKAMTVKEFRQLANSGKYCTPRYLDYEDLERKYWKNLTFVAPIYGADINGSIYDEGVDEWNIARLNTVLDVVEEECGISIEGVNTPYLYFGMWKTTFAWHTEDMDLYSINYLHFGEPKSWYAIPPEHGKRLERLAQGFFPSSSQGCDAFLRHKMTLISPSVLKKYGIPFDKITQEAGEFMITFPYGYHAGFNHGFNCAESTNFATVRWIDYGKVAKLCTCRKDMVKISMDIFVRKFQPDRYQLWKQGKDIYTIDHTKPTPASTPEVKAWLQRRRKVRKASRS
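Test system: N-terminal GST-fused human GASC-1 (KDM4C) fragment, residues 2-372; quantity: GASC-1 enzyme at 10 nM final in reaction; dosing: single dose; schedule: 30 min demethylation and 1 h detection at room temperature; signal: LANCE TR-FRET, excitation 340 nm, emissions 618 and 671 nm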
IDH1 mut inh: blocks human IDH1 R132H reductase activity | O75874 | diaphorase/resazurin fluorescence, 60 min | inhibition, % at 10 µM | 70,000 tested, 0.18% active; in the data active means inhibition above about 34%; inconclusive means no clear call, values can overlap the other calls; inactive means below about 11%
Pf Dd2 inh: blocks growth of Plasmodium falciparum Dd2 parasites | P. falciparum Dd2 growth, SYBR Green, 72 h; hits give low values | activity change, % at 10 µM | AID 1159554 | 94,000 tested, 2.3% active; in the data active means activity change below about -80%; inconclusive means no clear call, values can overlap the other calls
T cruzi growth-1: T. cruzi proliferation inhibition; T. cruzi beta-gal in NIH3T3, GalScreen luminescence, 90 h; inhibition, % at 8.34 µM; 77,000 tested, 5.9% active; AID 624255;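 active means mean inhibition above about 93%, with at least 55% of replicates each passing it, limit read from the data, passing the limit was not always enough; inconclusive means only one of those two conditions holds; inactive means neither condition holds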
T cruzi growth-2: Trypanosoma cruzi proliferation inhibition. shares compounds with T cruzi growth-1. T. cruzi beta-gal in NIH3T3, GalScreen luminescence, 90 h. inhibition, % at 8.35 µM. 5,600 tested, 72% active;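 active means mean replicate inhibition above about 95% and at least 55% of replicates individually reaching it, limit read from the data; inconclusive means only one of the two criteria is met; inactive means neither criterion is met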
T cruzi growth-3: blocks T. cruzi growth in NIH3T3 host cells; 5,600 tested, 21% active; T. cruzi beta-gal in NIH3T3, GalScreen luminescence, 90 h; shares compounds with T cruzi growth-1; AID 651740; inhibition, % at 2.09 µM;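 active means mean inhibition above about 95%, with at least 55% of replicates also reaching it, limit read from the data; inconclusive means meets just one of the two conditions; inactive means meets neither condition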
3T3 cytotox: cytotoxicity in mouse NIH/3T3 fibroblasts; shares compounds with T cruzi growth-1; NIH/3T3 viability, CellTiter-Glo ATP luminescence, 90 h; cytotoxicity (signal decrease), % at 8.35 µM; 5,600 tested, 14% active;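 active means mean signal decrease across replicates above about 35% based on untreated-well scatter, with enough replicates individually passing, limit read from the data; inconclusive means no rule stated though some were filed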
NIH3T3 tox 2: cytotoxicity in mouse NIH/3T3 fibroblasts; NIH/3T3 viability, CellTiter-Glo ATP luminescence, 90 h; inhibition, % at 24.9 µM; shares compounds with T cruzi growth-1; 5,600 tested, 56% active;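 active means mean loss of cell viability signal at or above a set limit, and enough replicates individually reaching it; inconclusive means meets only the mean limit or only the replicate share; inactive means meets neither condition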
A number is an active result; - = inactive; ? = inconclusive; . = not tested or not shown.

SMILES | KDM4C inh | IDH1 mut inh | Pf Dd2 inh | T cruzi growth-1 | T cruzi growth-2 | T cruzi growth-3 | 3T3 cytotox | NIH3T3 tox 2
O=S(=O)(c1ccccc1)N1CCCCN2[C@H](CO)[C@H](c3ccc(-c4ccccc4F)cc3)[C@@H]2C1 | - | . | - | 103 | 106 | - | - | 42
C[C@@H]1CN([C@@H](C)CO)C(=O)Cc2cc(NC(=O)Nc3cccc4ccccc34)ccc2O[C@@H]1CN(C)Cc1ccc2c(c1)OCO2 | - | - | - | 103 | 109 | - | - | 52
C[C@H](CO)N1C[C@H](C)[C@@H](CN(C)Cc2ccc(Oc3ccccc3)cc2)Oc2c(NS(=O)(=O)c3ccc(Cl)cc3)cccc2C1=O | - | . | - | 102 | ? | - | - | 100
COc1ccc(NC(=O)c2ccco2)cc1NC(=O)COc1cc(C)c(Cl)c(C)c1 | . | - | . | . | . | . | . | .
Cc1ccc(S(=O)(=O)N2C(=O)CCC2C(=O)Nc2cccc3c2CCCC3)cc1 (stereo not drawn) | . | - | . | . | . | . | . | .
N#C[C@H]1[C@@H](c2ccc(C#CCC3CCCC3)cc2)[C@H](CO)N1C(=O)CN1CCOCC1 | - | . | - | - | . | . | . | .
CN1C(=O)c2cc(NC(=O)c3ccc(F)c(F)c3)ccc2OC[C@H]2O[C@@H](CC(=O)N[C@H]3CCN(Cc4ccccc4)C3)CC[C@@H]21 | - | . | . | - | . | . | . | .
O=C(C[C@@H]1CC[C@@H]2[C@H](COC[C@@H](O)CN2Cc2ccccc2)O1)NCc1ccccc1Cl | - | . | - | 100 | - | - | - | -
O=C(C1CCCCC1)N1C[C@@H]2[C@H](c3ccccc31)[C@H](CO)N2Cc1ccccc1Cl | - | . | - | 105 | 99 | - | - | -
O=[N+]([O-])c1ncn(Cc2ccccn2)n1 | . | - | . | . | . | . | . | .
C[C@@H]1CCCCO[C@@H](CN(C)Cc2ccc(C(F)(F)F)cc2)[C@@H](C)CN([C@@H](C)CO)C(=O)c2cc(NC(=O)CCCN(C)C)ccc2O1 | - | - | -85 | 100 | 105 | - | - | 102
O=C(c1ccc(F)cc1)N1CCCCN2[C@H](CO)[C@H](c3ccc(/C=C/c4ccccc4)cc3)[C@@H]2C1 | - | . | - | 111 | 107 | ? | - | 105
C[C@@H]1CN([C@H](C)CO)S(=O)(=O)c2ccc(-c3ccncc3)cc2O[C@@H]1CN(C)Cc1ccccc1 | - | - | - | - | . | . | . | .
COc1ccc(S(=O)(=O)N(C)C[C@@H]2Oc3ccc(NC(=O)Cc4cn(C)c5ccccc45)cc3C(=O)N([C@@H](C)CO)C[C@@H]2C)cc1 | - | - | - | 102 | - | - | - | 46
COc1cccc(C#Cc2ccc3c(c2)O[C@@H](CN(C)S(=O)(=O)c2ccccc2F)[C@H](C)CN([C@H](C)CO)S3(=O)=O)c1 | - | - | - | 121 | 107 | - | - | 45
C/C=C/c1ccc([C@H]2[C@@H](C#N)N(C(=O)Cc3ccccn3)[C@@H]2CO)cc1 | - | . | - | 103 | 98 | - | - | ?
O=C(C[C@@H]1C[C@@H]2c3cc(NS(=O)(=O)c4ccccc4)ccc3O[C@@H]2[C@H](CO)O1)N1CCCCC1 | - | - | - | 104 | - | - | - | -
COc1ccc(S(=O)(=O)N2C[C@@H](O)COC[C@H]3O[C@H](CC(=O)N[C@@H]4CCN(Cc5ccccc5)C4)CC[C@@H]32)cc1 | - | . | . | - | . | . | . | .
CN1C(=O)c2cc(NC(=O)c3ccc(F)c(F)c3)ccc2OC[C@H]2O[C@H](CC(=O)N[C@@H]3CCN(Cc4ccccc4)C3)CC[C@@H]21 | - | . | . | - | . | . | . | .
COc1ccc(-c2noc(CN(C(=O)c3ccc(C)c([N+](=O)[O-])c3)C(C)C)n2)cc1 | . | - | . | . | . | . | . | .
Cc1ccc(S(=O)(=O)Nc2ccc3c(c2)C(=O)N([C@H](C)CO)C[C@@H](C)[C@H](CN(C)S(=O)(=O)c2ccccc2)OCCCC[C@H](C)O3)cc1 | - | . | - | 104.7 | 107.6 | - | - | -
Cc1ccc(-c2ccc3c(c2)O[C@H](CN(C)Cc2ccncc2)[C@H](C)CN([C@H](C)CO)S3(=O)=O)cc1 | . | 52.2 | - | 108.7 | 97.6 | - | 49.1 | 47.1
CS(=O)(=O)N(CC(=O)Nc1cc(Cl)ccc1Oc1ccccc1)c1cc(Cl)ccc1Cl | . | - | . | . | . | . | . | .
CCC(=O)Nc1ccc2c(c1)OC[C@H](C)N(C(=O)c1ccc(F)cc1)C[C@@H](C)[C@@H](OC)CN(C)C2=O | - | - | - | 104 | - | - | - | -
O=C(c1ccc(F)cc1)N1CCCCN2[C@H](CO)[C@@H](c3ccc(/C=C/c4ccccc4)cc3)[C@H]2C1 | - | . | - | 108 | 103 | - | - | 104
SMILES | KDM4C inh | IDH1 mut inh | Pf Dd2 inh | T cruzi growth-1 | T cruzi growth-2 | T cruzi growth-3 | 3T3 cytotox | NIH3T3 tox 2
CNC[C@@H]1Oc2cc(C#Cc3cccc(OC)c3)ccc2S(=O)(=O)N([C@@H](C)CO)C[C@@H]1C | - | - | - | . | . | . | . | .
C[C@H](CO)N1C[C@H](C)[C@H](CN(C)Cc2ccc(-c3ccccc3)cc2)Oc2c(NS(=O)(=O)c3cccs3)cccc2C1=O | - | - | - | 97 | - | - | - | -
CCc1ccccc1NC(=O)CN(C)S(=O)(=O)c1ccc2ccccc2c1 | . | - | . | . | . | . | . | .
COc1cc(O)c2c(c1)CCc1cc(OC)c(OC)cc1-2 | . | - | . | . | . | . | . | .
O=C(C[C@@H]1CC[C@@H]2[C@H](COC[C@H](O)CN2CCC(F)(F)F)O1)NCC1CCCCC1 | - | . | - | 117 | - | - | - | -
C[C@@H]1CN([C@@H](C)CO)S(=O)(=O)c2ccc(-c3cccc(F)c3)cc2O[C@H]1CN(C)C | - | - | . | - | . | . | . | .
C[C@@H]1CN([C@@H](C)CO)C(=O)c2cccc(NC(=O)c3cnccn3)c2O[C@@H]1CN(C)Cc1ccc(C(=O)Nc2ccccc2N)cc1 | - | . | -92 | 106 | - | - | 47 | 91
CCN(CC(=O)Nc1cccc(Cl)c1C)S(=O)(=O)c1ccc(F)cc1 | . | - | . | . | . | . | . | .
Cc1ccccc1S(=O)(=O)N1CCCCN2[C@H](CO)[C@H](c3ccc(-c4cncnc4)cc3)[C@@H]2C1 | - | . | - | 112 | 101 | - | - | -
CCOC(=O)c1cc(NC(=O)CSc2nc3ccccc3s2)ccc1Cl | . | - | . | . | . | . | . | .
O=C(Cc1ccccc1)N1CC[C@H]2[C@H](CO)Nc3ccc(C#Cc4cccc(F)c4)cc3[C@H]21 | - | . | - | . | . | . | . | .
OC[C@H]1[C@H](c2ccc(C#Cc3ccccc3F)cc2)[C@H]2CN(Cc3cncnc3)CCCCN21 | - | . | - | 101 | 108 | - | 40 | 103
C[C@@H]1CN([C@H](C)CO)S(=O)(=O)c2ccc(C#CC3CC3)cc2O[C@@H]1CN(C)C(=O)c1ccccc1 | - | - | - | ? | 106 | - | - | 51
C[C@@H]1CCCCO[C@@H](CN(C)C(=O)Nc2ccc(C(F)(F)F)cc2)[C@@H](C)CN([C@H](C)CO)C(=O)c2cc(NC(=O)Cc3ccccc3)ccc2O1 | - | . | - | ? | 108 | - | - | -
